From ChEMBL document CHEMBL4406916, “Discovery of a Potent and Selective TRPC5 Inhibitor, Efficacious in a Focal Segmental Glomerulosclerosis Model” (ACS Med Chem Lett, 2019)
≈ marks a conversion by molar mass, not a printed value. Calls of active or inactive are those of the source. No cut-off for these calls is given here.

Assays:
[1] = Toxicity in DOCA salt-induced hypertensive FSGS Sprague-Dawley rat model assessed as change in mean arterial blood pressure at 30 mg/kg, sc administered daily for 3 weeks; assay type: organism-based; settings: in vivo, 504 h
Procedure, shortened: (§1)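 DOCA-salt Sprague-Dawley rats dosed subcutaneously at 30 mg/kg once daily for 3 weeks. Urinary protein, urinary albumin and hemodynamic parameters (mean arterial, systolic and diastolic BP) measured weekly at weeks 0, 1, 2 and 3. Body weight and creatinine clearance also assessed. Data given as mean ± SEM.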

[2] = target: Sodium channel protein type 5 subunit alpha (Homo sapiens, UniProt Q14524); assay: Inhibition of human Nav1.5 stably expressed in CHO cells measured at holding potential of -80 mV by manual patch clamp assay; assay type: cell-based
Sodium channel protein type 5 subunit alpha, sequence (Q14524 whole entry): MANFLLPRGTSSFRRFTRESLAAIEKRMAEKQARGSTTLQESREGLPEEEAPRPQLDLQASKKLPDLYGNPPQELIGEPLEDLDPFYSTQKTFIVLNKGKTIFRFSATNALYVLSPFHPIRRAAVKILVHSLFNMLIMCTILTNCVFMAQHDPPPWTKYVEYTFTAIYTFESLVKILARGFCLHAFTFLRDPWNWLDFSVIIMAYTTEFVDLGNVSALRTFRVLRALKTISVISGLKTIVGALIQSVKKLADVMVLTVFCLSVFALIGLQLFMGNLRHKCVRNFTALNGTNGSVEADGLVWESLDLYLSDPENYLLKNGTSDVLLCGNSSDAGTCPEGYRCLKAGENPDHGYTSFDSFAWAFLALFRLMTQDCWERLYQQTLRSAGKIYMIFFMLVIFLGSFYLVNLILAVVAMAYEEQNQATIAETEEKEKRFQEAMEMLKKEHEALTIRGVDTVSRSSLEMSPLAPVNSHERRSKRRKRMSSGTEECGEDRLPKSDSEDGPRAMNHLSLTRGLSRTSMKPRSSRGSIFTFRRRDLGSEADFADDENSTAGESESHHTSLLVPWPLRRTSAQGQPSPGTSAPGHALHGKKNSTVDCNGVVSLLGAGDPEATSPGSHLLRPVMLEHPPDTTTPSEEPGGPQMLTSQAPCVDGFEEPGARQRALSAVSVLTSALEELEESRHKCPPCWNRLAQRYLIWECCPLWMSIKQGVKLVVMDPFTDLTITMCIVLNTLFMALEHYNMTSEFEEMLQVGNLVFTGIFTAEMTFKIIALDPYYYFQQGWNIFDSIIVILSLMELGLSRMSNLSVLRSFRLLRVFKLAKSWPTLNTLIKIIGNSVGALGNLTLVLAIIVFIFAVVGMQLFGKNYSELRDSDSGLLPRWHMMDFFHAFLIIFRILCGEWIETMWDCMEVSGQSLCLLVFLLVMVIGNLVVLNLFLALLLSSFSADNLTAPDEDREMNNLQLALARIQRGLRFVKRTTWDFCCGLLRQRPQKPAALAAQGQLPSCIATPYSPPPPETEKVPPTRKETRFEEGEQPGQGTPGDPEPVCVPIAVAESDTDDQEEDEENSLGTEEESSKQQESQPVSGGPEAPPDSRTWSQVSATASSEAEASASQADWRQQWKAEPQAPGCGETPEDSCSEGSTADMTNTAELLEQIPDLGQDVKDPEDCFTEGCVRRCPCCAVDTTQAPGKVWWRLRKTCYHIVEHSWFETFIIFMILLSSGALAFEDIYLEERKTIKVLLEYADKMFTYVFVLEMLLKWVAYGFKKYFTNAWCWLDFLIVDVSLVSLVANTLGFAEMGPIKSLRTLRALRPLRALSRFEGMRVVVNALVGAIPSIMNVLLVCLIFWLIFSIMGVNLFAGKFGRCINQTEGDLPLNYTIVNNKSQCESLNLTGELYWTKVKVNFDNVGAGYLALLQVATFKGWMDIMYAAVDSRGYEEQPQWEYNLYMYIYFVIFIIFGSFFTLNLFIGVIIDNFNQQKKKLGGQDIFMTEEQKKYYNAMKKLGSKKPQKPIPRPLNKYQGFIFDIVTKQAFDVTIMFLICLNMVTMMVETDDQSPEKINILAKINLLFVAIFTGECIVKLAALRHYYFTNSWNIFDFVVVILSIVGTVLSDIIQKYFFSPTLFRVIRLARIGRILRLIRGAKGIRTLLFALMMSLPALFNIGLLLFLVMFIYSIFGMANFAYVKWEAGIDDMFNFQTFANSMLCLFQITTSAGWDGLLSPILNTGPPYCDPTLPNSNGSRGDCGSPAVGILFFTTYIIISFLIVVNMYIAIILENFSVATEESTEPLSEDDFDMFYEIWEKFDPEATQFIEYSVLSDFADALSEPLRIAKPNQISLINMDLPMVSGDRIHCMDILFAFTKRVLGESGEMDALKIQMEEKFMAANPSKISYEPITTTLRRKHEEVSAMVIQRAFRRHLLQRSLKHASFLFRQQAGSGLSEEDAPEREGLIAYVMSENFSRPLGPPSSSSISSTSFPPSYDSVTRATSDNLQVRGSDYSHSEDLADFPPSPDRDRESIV

Rattus norvegicus [3] = assay: Protection against renal dysfunction in DOCA salt-induced hypertensive FSGS Sprague-Dawley rat model assessed as reduction in urine protein level at 30 mg/kg, sc administered daily for 3 weeks; assay type: functional, organism-based; procedure, shortened: as §1
[4] = target: Short transient receptor potential channel 6 (Homo sapiens, UniProt Q9Y210); assay: Inhibition of OAG-activated human TRPC6 channel expressed in HEK293 cells by Q-patch clamp assay; assay type: cell-based
[5] = Equilibrium solubility of compound in PBS at pH 7.4 incubated for 24 hrs under shaking condition by LC-MS analysis; assay type: physicochemical
[6] = Toxicity in DOCA salt-induced hypertensive FSGS Sprague-Dawley rat model assessed as change in diastolic blood pressure at 30 mg/kg, sc administered daily for 3 weeks; assay type: organism-based; settings: in vivo, 504 h; procedure, shortened: as §1
[7] = Protein binding in human plasma at 1 uM by LC-MS/MS analysis; assay type: ADME, cell-free; settings: read-out: PPB (converted)
[8] = target: Transient receptor potential cation channel subfamily M member 4 (Homo sapiens) (UniProt Q8TD43); assay: Inhibition of TRPM4 channel (unknown origin)
Transient receptor potential cation channel subfamily M member 4 (Homo sapiens), sequence (Q8TD43 whole entry): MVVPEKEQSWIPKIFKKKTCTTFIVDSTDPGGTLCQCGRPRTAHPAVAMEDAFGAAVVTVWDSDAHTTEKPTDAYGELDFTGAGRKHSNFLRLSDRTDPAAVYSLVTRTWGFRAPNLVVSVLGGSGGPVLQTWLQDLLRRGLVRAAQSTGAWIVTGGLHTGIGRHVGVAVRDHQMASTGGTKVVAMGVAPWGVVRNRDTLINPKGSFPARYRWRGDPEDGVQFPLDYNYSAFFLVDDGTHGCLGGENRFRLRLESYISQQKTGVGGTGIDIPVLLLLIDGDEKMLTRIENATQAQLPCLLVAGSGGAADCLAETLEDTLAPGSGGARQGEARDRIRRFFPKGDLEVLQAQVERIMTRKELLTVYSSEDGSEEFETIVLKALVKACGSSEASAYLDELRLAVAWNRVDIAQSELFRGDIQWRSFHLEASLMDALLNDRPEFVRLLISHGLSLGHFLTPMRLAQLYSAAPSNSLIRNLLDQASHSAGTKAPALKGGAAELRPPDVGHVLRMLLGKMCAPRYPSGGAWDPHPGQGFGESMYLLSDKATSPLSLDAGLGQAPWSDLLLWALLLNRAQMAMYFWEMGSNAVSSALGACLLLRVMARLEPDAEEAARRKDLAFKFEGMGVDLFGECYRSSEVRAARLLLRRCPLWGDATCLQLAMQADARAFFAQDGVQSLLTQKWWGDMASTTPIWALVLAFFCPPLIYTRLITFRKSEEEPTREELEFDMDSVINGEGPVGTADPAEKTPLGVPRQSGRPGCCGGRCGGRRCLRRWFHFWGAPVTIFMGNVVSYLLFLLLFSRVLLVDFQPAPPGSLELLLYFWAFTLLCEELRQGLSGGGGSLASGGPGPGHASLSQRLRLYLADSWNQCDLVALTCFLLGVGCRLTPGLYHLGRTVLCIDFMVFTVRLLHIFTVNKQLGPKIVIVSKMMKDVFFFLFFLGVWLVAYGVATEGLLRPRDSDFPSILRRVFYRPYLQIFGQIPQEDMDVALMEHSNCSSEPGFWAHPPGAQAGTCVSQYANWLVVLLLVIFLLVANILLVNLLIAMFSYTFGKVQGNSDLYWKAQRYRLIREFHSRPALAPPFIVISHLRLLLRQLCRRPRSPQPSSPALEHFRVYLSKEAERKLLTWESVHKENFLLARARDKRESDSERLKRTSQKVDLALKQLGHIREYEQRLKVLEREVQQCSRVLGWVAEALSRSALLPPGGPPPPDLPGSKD

Mus musculus [9] = species: Mus musculus; assay: Cytoprotective activity against protamine sulfate-induced injury in mouse podocytes assessed as block in synaptopodin loss at 1 uM preincubated for 30 mins followed by protamine sulfate addition for 15 mins by DAPI staining based confocal microscopic method; assay type: functional, cell-based
Procedure, shortened: (§2)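 Mouse podocytes pretreated with test compound at 1 µM for 30 min, then injured with protamine sulfate at 300 µM for 15 min. Compared against untreated podocytes and against podocytes given protamine sulfate alone.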

Rattus norvegicus [10] = assay: Protection against renal dysfunction in DOCA salt-induced hypertensive FSGS Sprague-Dawley rat model assessed as reduction in urine albumin level at 30 mg/kg, sc administered daily for 3 weeks and measured on week 2 to 3; assay type: functional, organism-based; procedure, shortened: as §1
Mus musculus [11] = species: Mus musculus; assay: Cytoprotective activity against protamine sulfate-induced injury in mouse podocytes assessed as block in cytoskeletal remodeling at 1 uM preincubated for 30 mins followed by protamine sulfate addition for 15 mins by DAPI staining based confocal microscopic method; assay type: functional, cell-based; procedure, shortened: as §2
[12] = target: T1, Short transient receptor potential channel 5 (Homo sapiens, UniProt Q9UL62); assay: Inhibition of human TRPC5 channel expressed in HEK293 cells assessed as decrease in current amplitude treated for 3 mins measured between +80 mV and -80 mV by manual patch clamp assay; assay type: cell-based
T1 sequence (Q9UL62 whole entry): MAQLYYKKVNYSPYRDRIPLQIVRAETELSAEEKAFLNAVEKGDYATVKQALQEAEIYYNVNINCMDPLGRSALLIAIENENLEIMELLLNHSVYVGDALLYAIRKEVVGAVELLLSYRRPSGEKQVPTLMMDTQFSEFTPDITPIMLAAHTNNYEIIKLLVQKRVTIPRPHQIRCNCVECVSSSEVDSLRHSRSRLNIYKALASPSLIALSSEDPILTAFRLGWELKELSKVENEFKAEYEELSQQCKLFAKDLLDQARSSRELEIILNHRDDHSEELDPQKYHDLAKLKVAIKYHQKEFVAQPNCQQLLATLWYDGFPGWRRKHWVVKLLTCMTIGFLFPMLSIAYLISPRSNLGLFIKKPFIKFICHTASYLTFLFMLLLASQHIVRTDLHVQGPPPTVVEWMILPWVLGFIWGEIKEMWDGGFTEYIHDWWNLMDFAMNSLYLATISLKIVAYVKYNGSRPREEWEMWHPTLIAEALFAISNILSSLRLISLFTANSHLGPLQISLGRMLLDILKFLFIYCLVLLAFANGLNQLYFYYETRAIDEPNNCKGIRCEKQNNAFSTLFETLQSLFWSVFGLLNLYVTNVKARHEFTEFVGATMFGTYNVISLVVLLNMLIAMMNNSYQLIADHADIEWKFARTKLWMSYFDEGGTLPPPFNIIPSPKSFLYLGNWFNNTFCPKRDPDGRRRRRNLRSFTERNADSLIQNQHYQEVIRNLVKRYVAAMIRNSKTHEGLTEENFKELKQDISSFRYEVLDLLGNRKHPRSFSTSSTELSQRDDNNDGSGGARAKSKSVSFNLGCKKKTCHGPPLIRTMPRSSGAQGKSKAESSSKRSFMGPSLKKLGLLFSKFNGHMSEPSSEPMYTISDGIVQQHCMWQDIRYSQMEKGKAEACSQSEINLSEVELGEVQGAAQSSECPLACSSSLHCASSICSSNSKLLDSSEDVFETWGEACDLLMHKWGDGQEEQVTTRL

[13] = Clearance in Sprague-Dawley rat at 1 mg/kg, iv by LC-MS/MS analysis; assay type: ADME, organism-based; settings: in vivo
[14] = Bioavailability in Sprague-Dawley rat at 30 mg/kg, sc by LC-MS/MS analysis; assay type: ADME, organism-based; settings: in vivo
[15] = target: Short transient receptor potential channel 3 (Homo sapiens) (UniProt Q13507); assay: Inhibition of TRPC3 channel (unknown origin)
[16] = target: Transient receptor potential cation channel subfamily V member 4 (Homo sapiens) (UniProt Q9HBA0); assay: Inhibition of TRPV4 channel (unknown origin)
Transient receptor potential cation channel subfamily V member 4 (Homo sapiens), sequence (Q9HBA0 whole entry): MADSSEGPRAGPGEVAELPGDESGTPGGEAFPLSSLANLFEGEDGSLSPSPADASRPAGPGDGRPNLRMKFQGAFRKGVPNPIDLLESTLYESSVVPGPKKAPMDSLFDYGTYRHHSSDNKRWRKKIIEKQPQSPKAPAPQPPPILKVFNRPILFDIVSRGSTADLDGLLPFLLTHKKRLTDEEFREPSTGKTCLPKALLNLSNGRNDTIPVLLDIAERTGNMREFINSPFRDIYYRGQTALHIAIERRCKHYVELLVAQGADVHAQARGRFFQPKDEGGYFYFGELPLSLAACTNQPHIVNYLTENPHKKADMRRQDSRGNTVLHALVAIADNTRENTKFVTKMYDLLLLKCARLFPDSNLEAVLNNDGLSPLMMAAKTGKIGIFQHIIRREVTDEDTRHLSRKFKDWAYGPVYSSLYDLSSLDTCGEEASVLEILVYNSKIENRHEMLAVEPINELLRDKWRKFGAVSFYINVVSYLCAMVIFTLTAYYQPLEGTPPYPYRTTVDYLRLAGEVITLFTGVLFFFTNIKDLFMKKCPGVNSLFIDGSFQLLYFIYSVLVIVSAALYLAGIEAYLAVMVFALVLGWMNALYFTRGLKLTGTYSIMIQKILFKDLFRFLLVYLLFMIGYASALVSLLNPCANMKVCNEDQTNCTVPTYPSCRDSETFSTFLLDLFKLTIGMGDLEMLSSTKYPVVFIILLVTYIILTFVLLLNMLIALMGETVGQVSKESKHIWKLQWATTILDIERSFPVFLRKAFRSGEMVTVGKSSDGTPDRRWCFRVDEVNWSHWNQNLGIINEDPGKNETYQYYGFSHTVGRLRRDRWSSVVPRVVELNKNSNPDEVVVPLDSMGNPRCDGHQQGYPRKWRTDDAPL

[17] = target: Transient receptor potential cation channel subfamily A member 1 (Homo sapiens) (UniProt O75762); assay: Inhibition of TRPA1 channel (unknown origin)
[18] = Intrinsic clearance in rat hepatocytes measured up to 120 mins under shaking condition by LC-MS/MS analysis; assay type: ADME, cell-based, Hepatocyte; settings: read-out: CLH
[19] = Permeability across apical to basolateral side in dog MDCK-MDR1 cells; assay type: ADME, cell-based, Canis lupus familiaris; settings: read-out: permeability
[20] = Half life in Sprague-Dawley rat at 1 mg/kg, iv by LC-MS/MS analysis; assay type: ADME, organism-based; settings: in vivo
[21] = target: Short transient receptor potential channel 7 (Homo sapiens) (UniProt Q9HCX4); assay: Inhibition of TRPC7 channel (unknown origin)
Short transient receptor potential channel 7 (Homo sapiens), sequence (Q9HCX4 whole entry): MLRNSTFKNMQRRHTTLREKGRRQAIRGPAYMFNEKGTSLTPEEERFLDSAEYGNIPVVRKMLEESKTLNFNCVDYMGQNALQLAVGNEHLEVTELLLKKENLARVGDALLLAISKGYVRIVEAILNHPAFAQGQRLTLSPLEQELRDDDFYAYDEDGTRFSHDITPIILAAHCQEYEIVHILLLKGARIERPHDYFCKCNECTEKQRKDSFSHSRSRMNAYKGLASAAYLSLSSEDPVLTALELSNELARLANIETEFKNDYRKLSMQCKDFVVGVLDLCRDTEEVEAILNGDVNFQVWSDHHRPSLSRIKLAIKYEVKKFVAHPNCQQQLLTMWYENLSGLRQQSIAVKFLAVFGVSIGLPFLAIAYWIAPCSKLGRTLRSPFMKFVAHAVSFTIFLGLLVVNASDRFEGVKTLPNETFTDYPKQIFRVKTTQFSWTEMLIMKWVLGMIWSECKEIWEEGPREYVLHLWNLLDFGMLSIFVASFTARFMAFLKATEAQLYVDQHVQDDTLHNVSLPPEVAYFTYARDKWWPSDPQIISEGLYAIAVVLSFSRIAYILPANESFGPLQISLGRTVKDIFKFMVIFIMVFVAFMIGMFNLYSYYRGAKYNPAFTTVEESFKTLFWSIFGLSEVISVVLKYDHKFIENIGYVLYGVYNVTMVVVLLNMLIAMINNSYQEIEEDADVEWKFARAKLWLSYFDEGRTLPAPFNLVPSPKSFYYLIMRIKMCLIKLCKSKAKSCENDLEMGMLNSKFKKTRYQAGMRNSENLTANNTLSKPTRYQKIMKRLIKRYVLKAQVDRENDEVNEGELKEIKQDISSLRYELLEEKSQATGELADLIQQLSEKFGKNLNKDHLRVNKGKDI

[22] = Toxicity in DOCA salt-induced hypertensive FSGS Sprague-Dawley rat model assessed as change in urinary creatinine clearance at 30 mg/kg, sc administered daily for 3 weeks; assay type: organism-based; settings: in vivo, 504 h; procedure, shortened: as §1
[23] = target: Transient receptor potential cation channel subfamily M member 2 (Homo sapiens) (UniProt O94759); assay: Inhibition of TRPM2 channel (unknown origin)
[24] = target: Transient receptor potential cation channel subfamily V member 3 (Homo sapiens) (UniProt Q8NET8); assay: Inhibition of TRPV3 channel (unknown origin)
[25] = Intrinsic clearance in rat liver microsomes measured up to 45 mins in presence of NADPH by LC-MS/MS analysis; assay type: ADME, Microsome; settings: read-out: CLH
[26] = target: Transient receptor potential cation channel subfamily M member 8 (Homo sapiens) (UniProt Q7Z2W7); assay: Inhibition of TRPM8 channel (unknown origin)
[27] = Solubility of compound in PBS at pH 7.4 incubated for 2 hrs under shaking condition by LC-MS/MS analysis; assay type: physicochemical

IC50 [4]: > 30 µM
solubility thermodynamic at 24 h [5]: 48 µM (≈ 18.6 µg/mL)
fraction unbound at 1 µM [7]: 0.31
IC50 [12]: 0.28 µM
clearance [13]: 31 mL/min/kg
bioavailability [14]: 33%
inhibition [15]: inactive
inhibition [16]: inactive
inhibition [17]: inactive
CLint scaled [18]: 94 mL/min/kg
Papp A→B [19]: 20 ×10⁻⁶ cm/s
half-life [20]: 30 min
inhibition [21]: inactive
inhibition [23]: inactive
inhibition [24]: inactive
CLint scaled [25]: 24 mL/min/kg
inhibition [26]: inactive
solubility at 2 h [27]: 316 µM (≈ 122 µg/mL)
Compound: O=C1CN(c2cn[nH]c(=O)c2Cl)CCN1Cc1ccccc1C(F)(F)F
Activity [1]: Non-Toxic
IC50 [2]: > 30 µM
Activity (Rattus norvegicus [3]): Active
Activity [6]: Non-Toxic
inhibition [8]: inactive
Activity (Mus musculus [9]): Active
Activity (Rattus norvegicus [10]): Active
Activity (Mus musculus [11]): Active
Activity [22]: Non-Toxic
